This note sets out measurements from ChEMBL document CHEMBL1136377, “2,4-disubstituted pyrimidines: a novel class of KDR kinase inhibitors” (Bioorg Med Chem Lett, 2003).

In series [1] the target is T1, Vascular endothelial growth factor receptor 2 (Homo sapiens, UniProt P35968). In words: Biochemical inhibition of phosphorylation of a poly-Glu/Tyr (4:1) peptide substrate by isolated vascular endothelial growth factor receptor 2 (cloned and expressed as a GST-fusion protein).
Series [2] addresses T2, Vascular endothelial growth factor receptor (Homo sapiens, UniProt P17948+P35916+P35968). Kind of series: Inhibition of VEGFstimulated mitogenesis in human umbilical vein endothelial cells. It counts as functional, cell-based. The conditions noted are these: endothelial cell.
The target of series [3] is T1, Vascular endothelial growth factor receptor 2. Kind of series: Biochemical inhibition of phosphorylation of a poly-Glu/Tyr (4:1) peptide substrate by isolated vascular endothelial growth factor receptor 2 (cloned and expressed as a GST-fusion protein).
The nature of series [4]: Plasma clearance was determined. The class given is ADME, organism-based, Canis lupus familiaris. The conditions noted are these: dog.
Series [5] can be described thus: Half life period was determined. The conditions noted are these: dog, in vivo. The class given is ADME, organism-based, Canis lupus familiaris.
Series [6] deals with VEGF-receptor 2 and Fibroblast growth factor receptor 2 (Homo sapiens) (UniProt P35968+P21802). In words: Selectivity for VEGF-receptor 2 (KDR) over FGF-receptor 2. It counts as protein assay.
The target in series [7] is VEGF-receptor 2 and PDGF-receptor beta (KDR and PDGFR beta) (Homo sapiens) (UniProt P09619+P35968). In words: Selectivity for VEGF-receptor 2 (KDR) over PDGF-receptor beta. The class given is protein assay.
Series [8] addresses VEGF-receptor 2 and Fibroblast growth factor receptor 1 (Homo sapiens) (UniProt P35968+P11362). Kind of series: Selectivity for VEGF-receptor 2 (KDR) over FGF-receptor 1. It counts as protein assay.
Series [9] in a line: Partition coefficient (logP). The class given is physicochemical. The conditions noted are these: octanol/water. In short, it runs like this: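 Partition coefficient measured by HPLC analysis of an octanol/phosphate buffer (pH 7.4) system.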
The target of series [10] is VEGF-receptor 2 and tyrosine-protein kinase SRC (Homo sapiens) (UniProt P12931+P35968). In words: Selectivity for VEGF-receptor (KDR) over c-SRC. The class given is protein assay.
Series [11] has as its target T2, Vascular endothelial growth factor receptor. In words: Inhibition of VEGFstimulated mitogenesis in human umbilical vein endothelial cells. The class given is functional, cell-based. The conditions noted are these: endothelial cell.
In series [12] the target is Vascular endothelial growth factor receptor 2 and 3 (KDR and Flt-4) (Homo sapiens) (UniProt P35916+P35968). In words: Selectivity for VEGF-receptor 2 (KDR) over VEGF-receptor 3 (FLT-4). The class given is protein assay.
For series [13], the target named is Vascular endothelial growth factor receptor 1 and 2 (Flt-1 and KDR) (Homo sapiens) (UniProt P17948+P35968). Kind of series: Selectivity for VEGF-receptor 2 (KDR) over VEGF-receptor 1 (FLT-1). The class given is protein assay.
Series [14] in a line: Volume distribution constant was determined. It counts as ADME, organism-based, Canis lupus familiaris. Particulars: dog, in vivo; read-out: Vdss.
The target of series [15] is T2, Vascular endothelial growth factor receptor. In words: Inhibition of VEGF-stimulated mitogenesis in human umbilical vein endothelial cells at 500 nM. It counts as functional, cell-based. Particulars: Endothelial cell.

Structures are written as SMILES.

Vascular endothelial growth factor receptor 2 and 3 (KDR and Flt-4) (Homo sapiens), sequence (P35916 whole entry, looked up): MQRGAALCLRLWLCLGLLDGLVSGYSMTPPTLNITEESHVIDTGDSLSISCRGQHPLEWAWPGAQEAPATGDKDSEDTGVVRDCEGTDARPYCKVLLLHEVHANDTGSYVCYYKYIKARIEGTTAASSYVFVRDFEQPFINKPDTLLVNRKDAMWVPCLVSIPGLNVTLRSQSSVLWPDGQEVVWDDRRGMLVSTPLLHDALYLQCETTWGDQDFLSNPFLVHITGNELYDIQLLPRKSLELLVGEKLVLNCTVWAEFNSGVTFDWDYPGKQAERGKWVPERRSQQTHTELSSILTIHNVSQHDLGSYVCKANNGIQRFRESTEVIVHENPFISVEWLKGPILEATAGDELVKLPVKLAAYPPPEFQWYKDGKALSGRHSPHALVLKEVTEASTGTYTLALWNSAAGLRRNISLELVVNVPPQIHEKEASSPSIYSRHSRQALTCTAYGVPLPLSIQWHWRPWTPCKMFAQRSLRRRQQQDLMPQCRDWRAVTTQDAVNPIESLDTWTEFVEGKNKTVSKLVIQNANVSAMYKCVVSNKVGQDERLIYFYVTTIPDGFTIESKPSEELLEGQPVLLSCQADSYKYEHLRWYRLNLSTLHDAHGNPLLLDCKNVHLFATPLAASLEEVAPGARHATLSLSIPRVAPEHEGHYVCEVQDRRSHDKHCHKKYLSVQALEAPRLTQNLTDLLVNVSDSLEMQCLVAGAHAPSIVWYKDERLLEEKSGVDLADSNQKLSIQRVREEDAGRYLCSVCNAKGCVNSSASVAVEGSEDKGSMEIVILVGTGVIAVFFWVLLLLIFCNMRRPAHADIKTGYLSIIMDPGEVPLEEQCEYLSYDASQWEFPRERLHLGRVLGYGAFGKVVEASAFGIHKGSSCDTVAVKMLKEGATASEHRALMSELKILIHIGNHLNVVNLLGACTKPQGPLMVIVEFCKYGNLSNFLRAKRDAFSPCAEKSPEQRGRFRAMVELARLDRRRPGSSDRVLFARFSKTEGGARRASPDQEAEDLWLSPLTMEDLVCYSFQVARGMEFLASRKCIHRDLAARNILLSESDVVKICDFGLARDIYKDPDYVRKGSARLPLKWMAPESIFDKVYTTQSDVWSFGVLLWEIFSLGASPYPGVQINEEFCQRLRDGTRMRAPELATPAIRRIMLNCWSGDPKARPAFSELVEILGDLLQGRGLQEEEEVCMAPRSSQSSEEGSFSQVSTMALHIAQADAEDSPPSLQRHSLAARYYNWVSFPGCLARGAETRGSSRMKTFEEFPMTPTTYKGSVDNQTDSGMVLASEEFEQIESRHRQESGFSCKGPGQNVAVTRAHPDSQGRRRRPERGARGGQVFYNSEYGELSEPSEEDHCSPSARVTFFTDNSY
Vascular endothelial growth factor receptor 2 and 3 (KDR and Flt-4) (Homo sapiens), sequence (P35968 whole entry, looked up): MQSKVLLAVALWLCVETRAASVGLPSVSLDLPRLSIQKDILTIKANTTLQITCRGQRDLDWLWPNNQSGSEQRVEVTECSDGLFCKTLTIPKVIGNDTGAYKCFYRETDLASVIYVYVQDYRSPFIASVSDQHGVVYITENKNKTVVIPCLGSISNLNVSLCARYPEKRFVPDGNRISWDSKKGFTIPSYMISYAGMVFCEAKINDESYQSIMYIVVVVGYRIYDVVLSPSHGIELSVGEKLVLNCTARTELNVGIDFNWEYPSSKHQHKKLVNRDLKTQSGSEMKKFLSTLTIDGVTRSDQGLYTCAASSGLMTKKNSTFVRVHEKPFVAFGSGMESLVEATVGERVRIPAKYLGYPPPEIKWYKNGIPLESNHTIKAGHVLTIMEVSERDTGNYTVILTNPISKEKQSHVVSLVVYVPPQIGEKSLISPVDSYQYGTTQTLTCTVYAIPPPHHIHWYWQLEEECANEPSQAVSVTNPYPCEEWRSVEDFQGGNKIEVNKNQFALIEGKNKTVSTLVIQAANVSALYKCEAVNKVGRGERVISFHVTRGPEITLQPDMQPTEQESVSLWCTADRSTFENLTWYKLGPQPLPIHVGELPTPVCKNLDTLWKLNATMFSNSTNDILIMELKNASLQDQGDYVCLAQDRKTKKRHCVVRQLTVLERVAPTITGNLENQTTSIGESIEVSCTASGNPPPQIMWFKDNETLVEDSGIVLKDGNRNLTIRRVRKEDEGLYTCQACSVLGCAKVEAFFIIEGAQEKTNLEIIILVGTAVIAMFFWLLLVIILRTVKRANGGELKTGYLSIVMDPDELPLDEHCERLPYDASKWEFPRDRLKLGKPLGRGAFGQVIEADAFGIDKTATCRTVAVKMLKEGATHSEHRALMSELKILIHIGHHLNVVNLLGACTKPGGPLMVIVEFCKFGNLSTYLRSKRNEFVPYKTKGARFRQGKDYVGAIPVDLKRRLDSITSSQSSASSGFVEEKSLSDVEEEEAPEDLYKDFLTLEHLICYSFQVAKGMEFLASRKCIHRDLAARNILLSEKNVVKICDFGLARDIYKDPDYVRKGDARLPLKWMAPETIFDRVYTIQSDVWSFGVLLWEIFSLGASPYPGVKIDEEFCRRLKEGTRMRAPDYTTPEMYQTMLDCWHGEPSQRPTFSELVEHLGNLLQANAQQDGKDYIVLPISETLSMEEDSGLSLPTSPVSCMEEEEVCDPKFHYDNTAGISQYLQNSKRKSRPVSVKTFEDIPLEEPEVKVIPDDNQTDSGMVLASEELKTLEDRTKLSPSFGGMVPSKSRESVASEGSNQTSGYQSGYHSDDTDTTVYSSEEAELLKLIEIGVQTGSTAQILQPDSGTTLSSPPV
Vascular endothelial growth factor receptor 1 and 2 (Flt-1 and KDR) (Homo sapiens), sequence (P17948 whole entry, looked up): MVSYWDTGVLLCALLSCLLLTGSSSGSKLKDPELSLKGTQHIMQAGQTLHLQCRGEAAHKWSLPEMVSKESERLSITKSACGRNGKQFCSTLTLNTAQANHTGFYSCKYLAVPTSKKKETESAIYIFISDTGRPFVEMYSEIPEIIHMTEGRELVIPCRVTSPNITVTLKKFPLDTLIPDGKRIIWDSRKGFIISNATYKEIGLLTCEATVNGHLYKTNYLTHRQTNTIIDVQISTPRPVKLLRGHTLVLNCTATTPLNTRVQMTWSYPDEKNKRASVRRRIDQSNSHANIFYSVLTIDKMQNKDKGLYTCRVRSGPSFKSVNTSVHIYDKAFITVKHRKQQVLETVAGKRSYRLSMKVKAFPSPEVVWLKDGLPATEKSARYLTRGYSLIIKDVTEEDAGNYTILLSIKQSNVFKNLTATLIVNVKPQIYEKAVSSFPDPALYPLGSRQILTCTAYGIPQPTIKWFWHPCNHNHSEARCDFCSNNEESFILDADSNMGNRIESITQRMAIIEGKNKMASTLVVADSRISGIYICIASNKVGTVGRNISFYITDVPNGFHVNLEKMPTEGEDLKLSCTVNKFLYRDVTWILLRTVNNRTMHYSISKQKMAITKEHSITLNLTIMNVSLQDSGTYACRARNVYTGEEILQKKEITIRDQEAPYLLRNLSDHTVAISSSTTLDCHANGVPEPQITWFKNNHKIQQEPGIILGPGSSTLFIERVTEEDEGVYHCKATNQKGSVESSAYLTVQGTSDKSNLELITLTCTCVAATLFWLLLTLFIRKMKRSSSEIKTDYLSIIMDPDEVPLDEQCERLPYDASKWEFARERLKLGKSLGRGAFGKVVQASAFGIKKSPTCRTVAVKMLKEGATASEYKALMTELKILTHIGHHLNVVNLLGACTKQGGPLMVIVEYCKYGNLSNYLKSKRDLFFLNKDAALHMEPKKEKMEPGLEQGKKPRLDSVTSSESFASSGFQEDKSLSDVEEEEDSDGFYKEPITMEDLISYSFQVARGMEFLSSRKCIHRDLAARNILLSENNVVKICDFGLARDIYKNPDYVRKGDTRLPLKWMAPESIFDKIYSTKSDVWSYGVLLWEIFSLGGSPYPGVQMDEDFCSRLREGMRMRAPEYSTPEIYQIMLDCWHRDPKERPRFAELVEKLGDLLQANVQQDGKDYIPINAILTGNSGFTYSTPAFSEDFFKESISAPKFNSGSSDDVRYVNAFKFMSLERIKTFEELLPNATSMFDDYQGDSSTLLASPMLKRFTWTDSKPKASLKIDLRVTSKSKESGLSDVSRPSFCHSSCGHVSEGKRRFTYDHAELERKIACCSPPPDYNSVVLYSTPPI
Vascular endothelial growth factor receptor 1 and 2 (Flt-1 and KDR) (Homo sapiens), sequence (P35968 whole entry, looked up): as the sequence (P35968 whole entry, looked up) above
T1 sequence (P35968 whole entry, the tested form may be a part): as the sequence (P35968 whole entry, looked up) above
VEGF-receptor 2 and Fibroblast growth factor receptor 1 (Homo sapiens), sequence (P11362 whole entry, looked up): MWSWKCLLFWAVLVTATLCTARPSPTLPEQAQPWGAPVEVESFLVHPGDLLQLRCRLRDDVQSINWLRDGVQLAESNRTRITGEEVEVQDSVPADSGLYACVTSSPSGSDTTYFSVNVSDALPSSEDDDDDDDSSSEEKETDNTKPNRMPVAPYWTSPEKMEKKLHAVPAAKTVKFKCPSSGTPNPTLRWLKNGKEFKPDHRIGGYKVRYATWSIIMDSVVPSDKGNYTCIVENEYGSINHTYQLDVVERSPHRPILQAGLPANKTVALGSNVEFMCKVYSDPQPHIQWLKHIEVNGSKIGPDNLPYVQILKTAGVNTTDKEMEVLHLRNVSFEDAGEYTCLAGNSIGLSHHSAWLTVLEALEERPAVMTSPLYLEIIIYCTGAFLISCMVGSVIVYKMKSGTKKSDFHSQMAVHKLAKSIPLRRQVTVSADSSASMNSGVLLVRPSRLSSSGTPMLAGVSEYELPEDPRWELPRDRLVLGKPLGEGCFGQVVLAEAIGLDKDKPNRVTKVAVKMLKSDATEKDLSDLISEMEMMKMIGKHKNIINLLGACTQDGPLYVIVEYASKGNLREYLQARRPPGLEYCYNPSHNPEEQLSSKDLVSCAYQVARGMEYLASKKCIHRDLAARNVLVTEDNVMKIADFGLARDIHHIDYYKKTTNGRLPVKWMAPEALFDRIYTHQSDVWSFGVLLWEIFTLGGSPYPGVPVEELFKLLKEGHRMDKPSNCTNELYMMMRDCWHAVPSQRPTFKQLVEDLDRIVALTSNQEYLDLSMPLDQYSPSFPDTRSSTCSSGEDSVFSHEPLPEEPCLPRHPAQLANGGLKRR
VEGF-receptor 2 and Fibroblast growth factor receptor 1 (Homo sapiens), sequence (P35968 whole entry, looked up): as the sequence (P35968 whole entry, looked up) above

`c1ccc(-c2nccn2-c2ccnc(Nc3ccncc3)n2)cc1` returned an IC50 in series [1] of 273 nM. That is a sub-micromolar value.
On the same count and under the same terms, the value for `Clc1cccc(Nc2nccc(-n3ccnc3-c3ccccc3)n2)c1` was 25 nM.
For the molecule `COc1cccc(Nc2nccc(-n3ccnc3-c3ccccc3)n2)c1`, the IC50 in series [1] was 20 nM; in [2], 88 nM.
`c1ccc(-c2nccn2-c2ccnc(Nc3ccccn3)n2)cc1` showed an IC50 in series [1] of 6830 nM. This counts as single-digit micromolar.
For the molecule `Cc1cc(Nc2nccc(-n3ccnc3-c3ccccc3)n2)cc(C(F)(F)F)c1`, the IC50 in [1] is 5 nM; in [2], 26 nM.
In series [1], `Cc1cc(C)cc(Nc2cc(-n3ccnc3-c3ccccc3)ncn2)c1` yielded an IC50 of 1810 nM.
The same measure, in the same setting: in the case of `FC(F)(F)c1cc(Nc2nccc(-n3ccnc3-c3ccccc3)n2)cc(C(F)(F)F)c1` it was 77 nM; in that of `c1ccc(-c2nccn2-c2ccnc(Nc3cccnc3)n2)cc1`, 340 nM; in that of `COc1cc(Nc2nccc(-n3ccnc3-c3ccccc3)n2)cc(C(F)(F)F)c1`, 19000 nM.
Still for that read-out and setting: in the case of `Cc1ccc(Nc2nccc(-n3ccnc3-c3ccccc3)n2)cc1` it was 279 nM; in that of `COc1ccccc1Nc1nccc(-n2ccnc2-c2ccccc2)n1`, 289 nM; in that of `[O-][n+]1cccc(Nc2nccc(-n3ccnc3-c3ccccc3)n2)c1`, 3570 nM.
For the molecule `Clc1cc(Cl)cc(Nc2nccc(-n3ccnc3-c3ccccc3)n2)c1`, it took 26 nM to reach half-maximal inhibition in series [1] (IC50).
Turning to `Cc1cc(CO)cc(Nc2nccc(-n3ccnc3-c3ccccc3)n2)c1`, the IC50 was 9 nM in series [3] and 23 nM in series [2].
With `FC(F)(F)c1cccc(Nc2nccc(-n3ccnc3-c3ccccc3)n2)c1`, the IC50 in series [1] turned out to be 10 nM; in [2], 303 nM.
In the case of `Cc1cc(C)cc(Nc2cc(-n3ccnc3-c3ccccc3)ccn2)c1`, the midpoint of inhibition in series [1], the IC50, lay at 892 nM.
`Cc1cc(C)cc(Nc2nccc(-n3cc(C)nc3-c3ccccc3)n2)c1` displayed an IC50 in series [1] of 450 nM.
`Cc1cc(C)cc(Nc2nccc(-n3ccnc3-c3ccccc3)n2)c1` returned a clearance in [4] of 30.1 mL/min/kg. Besides, in [5], the half-life was 42.6 min. The Selectivity in series [6] is 261; in series [7], 6; in series [8], 606; in series [10], 10; in series [12], 5; in [13] it was 30. In addition, the figures for the half-inhibitory concentration (IC50) in series [1] and in series [11] were 6 nM and 19 nM, respectively. The molecule also displayed a logP in series [9] of 3.74. In addition, the Vd in series [14] was 1.11 L/kg.
The molecule `COc1ccc(Nc2nccc(-n3ccnc3-c3ccccc3)n2)cc1` gave an IC50 in [1] of 392 nM.
Regarding `COc1cc(Nc2nccc(-n3ccnc3-c3ccccc3)n2)cc(OC)c1`, the IC50 came to 5 nM in [1] and 22 nM in series [2].
`Cc1ccccc1Nc1nccc(-n2ccnc2-c2ccccc2)n1`: the concentration for half-maximal inhibition (IC50) in [1] worked out at 3080 nM.
Consider `c1ccc(Nc2nccc(-n3ccnc3-c3ccccc3)n2)cc1`, for which the IC50 in series [1] was 105 nM. Besides, the Selectivity in series [8] came out at 295; in series [10], 11; in series [12], 5; in series [13] it was 13. Besides, the inhibition in series [15] amounted to 8%.
Take `Cc1cccc(Nc2nccc(-n3ccnc3-c3ccccc3)n2)c1`: the Selectivity came to 686 in series [6]; 22 in series [7]; 1020 in series [8]; 11 in series [10]; 13 in series [12]; 103 in series [13]. Also, the IC50 in [1] was found to be 18 nM; in series [11] it was 151 nM.
As for `CC(=O)N1CCN(Cc2cc(C)cc(Nc3nccc(-n4ccnc4-c4ccccc4)n3)c2)CC1`, the concentration for half-maximal inhibition (IC50) in series [1] is 32 nM; in [2], 396 nM.

The term IC50 denotes the concentration at which inhibition is half-maximal. High values mean weaker potency in that assay, low ones greater potency in that assay. As usually defined, the clearance is the volume of plasma or blood freed of the substance per unit of time. As usually defined, the half-life is how long it takes for the measured level to halve. Read a high half-life as slow loss. Usually logP stands for the decadic logarithm of the partition coefficient of the neutral form, usually between octanol and water. In general, inhibition refers to the change of the read-out against control, counted positive when it falls. A higher inhibition goes with a strong effect.
